Bioassay records: PubChem BioAssay, several laboratories
Only some compounds are listed: those with a hit (about 3% of all), similar ones and a draw of the others.
Kir21 inh: inhibitors of mouse Kir2.1 inward-rectifier potassium channel; AID 1672, 2009; HEK293-Kir2.1, FluxOR thallium flux fluorescence; active compounds read low; 310,000 compounds, 0.85% hits; Inward rectifier potassium channel 2 (Mus musculus), P35561; B-score at 10 µM;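 active = fluorescence ratio B-score at or below minus 3 SD of library scores, with starting-brightness B-score within 2 SD, cut at about -4.2 in these data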;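 note: channel flux triggered by added potassium and thallium sulfate stimulus; B-score of peak minus minimum fluorescence over baseline after thallium stimulus; more negative B-score means stronger Kir2.1 block with less thallium influx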
TMEM16A inh: TMEM16A chloride channel inhibitors, primary screen, cell-based, HTS. HEK293 TMEM16A/YFP iodide influx fluorescence, ionomycin. normalized B-score (activity score, 25-100; higher = stronger inhibition) at 10 µM. 310,000 compounds, 1.2% hits. AID 588511, 2011;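 active = ratio plate-corrected score three or more library SD toward inhibition, starting fluorescence score within five deviations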;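 note: score derived from kinetic fluorescence span divided by baseline fluorescence per well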
FID counter: compounds displacing fluorescent DNA intercalator, primary screen, artefact control for HCV NS3 helicase inhibitor project, biochemical, FID fluorescence | AID 1845, 2009 | DNA fluorescent intercalator displacement | 290,000 compounds, 0.17% hits | inhibition, % at 7.9 µM; in the data active = inhibition above about 37%;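 note: 0% = vehicle and 100% = reference compound; higher means more ethidium bromide displaced from hairpin DNA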
SR-BI HDL uptake: inhibitors of SR-BI mediated HDL lipid uptake, primary screen, ldlA[mSR-BI] cells, fluorescence, single point. inhibition, % at 12.5 µM. Scavenger receptor class B member 1 (Mus musculus), Q61009. 320,000 compounds, 0.96% hits. ldlA[mSR-BI] CHO cells, DiI-HDL uptake fluorescence, 3 h;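 active = mean replicate inhibition of at least 70% and a set share of replicates each scoring 70 or more; inconclusive = meets just one of the two criteria; inactive = fails both criteria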;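 note: 0% = median of neutral control wells and 100% = median of positive control wells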
Target sequence (Q61009 whole entry, looked up): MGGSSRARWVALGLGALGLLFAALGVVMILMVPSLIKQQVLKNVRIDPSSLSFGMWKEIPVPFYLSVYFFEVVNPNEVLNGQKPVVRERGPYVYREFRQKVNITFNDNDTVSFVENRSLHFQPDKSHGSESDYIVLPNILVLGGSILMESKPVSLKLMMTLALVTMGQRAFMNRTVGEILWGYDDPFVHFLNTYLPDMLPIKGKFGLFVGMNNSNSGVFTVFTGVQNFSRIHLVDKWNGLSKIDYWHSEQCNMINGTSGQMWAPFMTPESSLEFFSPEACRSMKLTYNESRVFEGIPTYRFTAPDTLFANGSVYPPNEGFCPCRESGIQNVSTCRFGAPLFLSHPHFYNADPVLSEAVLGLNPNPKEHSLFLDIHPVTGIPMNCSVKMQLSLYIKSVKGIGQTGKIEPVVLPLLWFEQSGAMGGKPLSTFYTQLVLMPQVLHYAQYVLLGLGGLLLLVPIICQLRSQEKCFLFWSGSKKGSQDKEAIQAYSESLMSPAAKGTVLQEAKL
SR-BI uptake up: activators of SR-BI mediated DiI-HDL uptake, primary screen, ldlA[mSR-BI] CHO cells, DiI fluorescence | activation, % at 12.5 µM | 320,000 compounds, 0.096% hits | AID 504775, 2011 | 3 h; 100 = double the neutral-control signal;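 active = mean replicate activation of at least 60% and every replicate at or above 60%; inconclusive = mean or all-replicate condition met, but not both; inactive = mean below 60% and not all replicates reaching 60%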;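 note: 0% = median plate neutral-control signal and 100% = twice that signal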
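Test system: SR-BI-overexpressing, LDLR-lacking CHO cells. Measured by: DiI fluorescence, bottom read. Medium: Ham's F12 with 0.5% BSA, HEPES 25 mM, pH 7.4. Timing: 3 h uptake period with compound, 37 °C.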
ANO1 activ: TMEM16A chloride channel activators or potentiators, primary screen, cell-based, HTS. Anoctamin-1 (Mus musculus), Q8BHY3. HEK293 TMEM16A/YFP-H148Q/I152L, iodide quench fluorescence; active compounds read low. 340,000 compounds, 0.3% hits. B-score at 10 µM. AID 623877, 2012;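 active = fluorescence-ratio B-score plate-corrected deviation score at least 3 library SD below zero, with starting fluorescence score within 5 deviations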;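 note: channel opened by trigger with iodide after compound preincubation; score built on the fluorescence ratio of max minus min over baseline; more negative score means more quench and so TMEM16A activation or potentiation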
TMEM16A reconf: TMEM16A chloride channel inhibitors, confirmation, cell-based, re-confirmation | shares compounds with TMEM16A inh | 2,300 compounds, 39% hits | HEK293 TMEM16A/YFP-H148Q, iodide quench fluorescence; ionomycin added to raise cell calcium | inhibition, % at 10 µM;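 active = mean duplicate percent inhibition, scaled so buffer wells are 0 and the reference blocker 100, over three buffer SD above buffer mean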
HEK293 Ca mobil: calcium mobilization in TMEM16A/YFP HEK293 cells, confirmation, counter-screen for TMEM16A inhibitor project | shares compounds with TMEM16A inh | Fluo4 calcium mobilization | calcium response (% of ionomycin), % at 10 µM | 2,300 compounds, 2% hits | AID 652231, 2013;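 active = duplicate-averaged calcium signal over 20% of the ionomycin maximum, relative to buffer baseline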;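 note: each well's signal is peak minus trough fluorescence divided by its pre-addition baseline; 0% = buffer wells and 100% = ionomycin wells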
YFP-HEK293 quench: iodide YFP quench changes in parental YFP-HEK293, counter-screen for TMEM16A inhibitor project, cell-based | ionomycin | 2,300 tested, under 10 active | YFP ratio F(max-min)/F0 at 10 µM | shares compounds with TMEM16A inh;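 active = yellow fluorescent protein signal ratio exceeding the buffer control mean by over 5 SD of those controls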;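 note: ratio is mean of duplicate wells from kinetic YFP trace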
ClC-1 rat inh: ClC-1 chloride channel inhibition, selectivity assay for TMEM16A inhibitor project, cell-based, voltage-dependent ClC-1. ratio percent, % at 10 µM. shares compounds with TMEM16A inh. CHO ClC-1-YFP, iodide influx fluorescence quench; iodide control reads 0, buffer control 100. 2,300 tested, under 10 active;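 active = duplicate-mean ratio percent above the mean of iodide-only control wells, which defines zero, plus 5 of their SD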;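 note: higher percent means stronger block of ClC-1 iodide influx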
* marks the source's active call; other numbers are inactive results.

Screening CN1/C(=C\C(=O)CN2C(=O)NC3(CCCCCC3)C2=O)C(C)(C)c2ccccc21 returned Kir21 inh 0.95, TMEM16A inh inactive, FID counter -16, SR-BI HDL uptake -60, SR-BI uptake up inconclusive, ANO1 activ inactive, TMEM16A reconf inactive, HEK293 Ca mobil inactive, YFP-HEK293 quench -0.66 and ClC-1 rat inh 8.
COc1cc(Cl)ccc1OCc1cc(C(=O)N(C)Cc2cccc3cnccc23)no1 was read as Kir21 inh -1.1, TMEM16A inh 100*, FID counter -34, SR-BI HDL uptake 46, SR-BI uptake up -46, ANO1 activ inactive, TMEM16A reconf 25%*, HEK293 Ca mobil inactive, YFP-HEK293 quench -1.1 and ClC-1 rat inh -13.
`O=C(COC(=O)CC1SC(N2CCCC2)=NC1=O)Nc1c(F)c(F)c(F)c(F)c1F` (stereo unspecified) gave SR-BI HDL uptake -12, SR-BI uptake up 12 and ANO1 activ inactive.
For O=C(Nc1nc2cc3c(cc2s1)OCCO3)c1cccc(N2C(=O)CCC2=O)c1 the results were Kir21 inh -1.3, TMEM16A inh inactive, FID counter -6, SR-BI HDL uptake 59, SR-BI uptake up -59 and ANO1 activ inactive.
`O=C(CCNS(=O)(=O)c1ccc(Cl)cc1)N1CCN(c2ccccn2)CC1` gave Kir21 inh -1.3, TMEM16A inh inactive, FID counter -29, SR-BI HDL uptake -12, SR-BI uptake up 12 and ANO1 activ inactive.
For Cc1ccccc1OCC(=O)N1N=C(C(F)(F)F)CC1(O)C(C)(C)C (stereo unspecified) the results were Kir21 inh -0.1, TMEM16A inh 25*, FID counter -32, SR-BI HDL uptake -14, SR-BI uptake up 14, ANO1 activ inactive, TMEM16A reconf inactive, HEK293 Ca mobil inactive, YFP-HEK293 quench -1.1 and ClC-1 rat inh -4.
`O=C(Cc1ccccc1)NN1CCCCC1` gave Kir21 inh 0.77, TMEM16A inh inactive, FID counter -5 and ANO1 activ inactive.
Screening O=C(Nc1cccnc1)c1cnn2c(C(F)F)cc(C3CC3)nc12 returned Kir21 inh 0.05, TMEM16A inh inactive, FID counter -12, SR-BI HDL uptake 4, SR-BI uptake up -4 and ANO1 activ inactive.
CCc1ccccc1N(CC)C(=O)CCc1nc(-c2ccc(C)cc2)no1 was read as Kir21 inh 0.08, TMEM16A inh 100*, FID counter -29, SR-BI HDL uptake -2, SR-BI uptake up 2, ANO1 activ inactive, TMEM16A reconf 30%*, HEK293 Ca mobil inactive, YFP-HEK293 quench -0.88 and ClC-1 rat inh -12.
Screening CCCNC(=O)C(Cc1cccc(OC)c1)NC(=O)c1ccc(C(C)(C)C)cc1 (stereo unspecified) returned SR-BI HDL uptake 18, SR-BI uptake up -18 and ANO1 activ inactive.
Screening Cc1cc(C(C)(C)C)c(O)c(C(C)(C)C)c1 returned Kir21 inh -0.25, TMEM16A inh inactive, FID counter 0, SR-BI HDL uptake -1, SR-BI uptake up 1 and ANO1 activ inactive.
For COC(=O)Cc1nnc(NC(=O)C(C)C)s1 the results were Kir21 inh 0.09, TMEM16A inh 25*, FID counter -2, SR-BI HDL uptake -25, SR-BI uptake up 25, ANO1 activ inactive, TMEM16A reconf inactive, HEK293 Ca mobil inactive, YFP-HEK293 quench -0.82 and ClC-1 rat inh -10.
Screening O=C(NCc1ccc(F)cc1)c1ccncc1 returned Kir21 inh 0.37, TMEM16A inh inactive, FID counter -4, SR-BI HDL uptake -42, SR-BI uptake up 42 and ANO1 activ inactive.
CC(C)Cc1ccc(C(C)C(=O)Nc2cccnc2)cc1 (stereo unspecified) was read as Kir21 inh 2.9, TMEM16A inh 25*, FID counter -12, SR-BI HDL uptake -22, SR-BI uptake up 22, ANO1 activ inactive, TMEM16A reconf 52%*, HEK293 Ca mobil inactive, YFP-HEK293 quench -1.1 and ClC-1 rat inh -12.
For COc1cc(OC)c(OC)cc1/C=C1/Cc2ccccc2C1=O the results were Kir21 inh -0.07, TMEM16A inh inactive, FID counter -15, SR-BI HDL uptake 1, SR-BI uptake up -1, ANO1 activ inactive, TMEM16A reconf inactive, HEK293 Ca mobil 28%*, YFP-HEK293 quench -0.98 and ClC-1 rat inh -2.
Screening Cc1noc(C)c1COc1ccccc1C(=O)NC(C)c1ccc(Cl)cc1 (stereo unspecified) returned SR-BI HDL uptake -3, SR-BI uptake up 3 and ANO1 activ inactive.
Screening O=c1cc2oc3cc(O)c(O)cc3c(-c3ccccc3O)c-2cc1O returned FID counter -68, SR-BI HDL uptake 27, SR-BI uptake up -27 and ANO1 activ inactive.
For Cc1ccc2nc(C)c(CN3CCN(c4ccc([N+](=O)[O-])cc4Cl)CC3)n2c1 the results were Kir21 inh 1.1, TMEM16A inh 25*, FID counter 4, SR-BI HDL uptake 13, SR-BI uptake up -13, ANO1 activ inactive, TMEM16A reconf 18%*, HEK293 Ca mobil inactive, YFP-HEK293 quench -0.9 and ClC-1 rat inh -14.
